Source: PMC5033713 (Neuron, 2016)

Columns and labels:
Format in all cases: cell-based
[1] = target: GluA2WT (Rattus norvegicus, UniProt P19491); conditions: for voltage dependence of current inhibition: GluA2WT receptor-mediated current; for Hill coefficient (nHill): GluA2WT, HEK293, 3 mM Glu co-application, −60 mV, 30 μM CTZ, logistic fit
[2] = target: GluA2Del (Rattus norvegicus, UniProt P19491, C610A/DEL399-404/DEL566-584/E587D/G405E/N256E/N406D/N413Q/S585D/S586T/V397L, form not given); conditions: for voltage dependence of current inhibition: GluA2Del receptor-mediated current; for Hill coefficient (nHill): GluA2Del, HEK293, 3 mM Glu co-application, −60 mV, 30 μM CTZ, logistic fit
[3] = target: GluA2D519A (Rattus norvegicus, UniProt P19491, D540A); assay: Whole-cell patch-clamp, current inhibition of alanine mutant GluA2D519A
In short: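 Rat GluA2 D519A transiently expressed in HEK293 cells (Lipofectamine 2000). Whole-cell recording at −60 mV with piezo-driven theta-pipette fast solution exchange. 500 ms co-applications of 3 mM Glu with graded test compound concentrations, 30 μM CTZ present throughout, Glu alone as control. Logistic fits of normalized currents gave IC50 and nHill, n = 7 cells. IC50 also expressed relative to wild-type.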

[4] = target: GluA2F623A (Rattus norvegicus, UniProt P19491, F644A); assay: Whole-cell patch-clamp, current inhibition of alanine mutant GluA2F623A
[5] = target: GluA2 S615A (Rattus norvegicus, UniProt P19491, S636A); assay: Whole-cell patch-clamp, current inhibition of alanine mutant S615A
[6] = target: GluA2 S788A (Rattus norvegicus, UniProt P19491, S809A); assay: Whole-cell patch-clamp, current inhibition of alanine mutant S788A; conditions: S788 alanine substitution versus wild-type
In short: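 Alanine-substituted GluA2 transiently expressed in HEK293 cells. Whole-cell currents evoked by Glu via rapid theta-pipette solution exchange, co-applied with graded noncompetitive inhibitor concentrations. Normalized current concentration dependencies fitted with the logistic equation. Mutant IC50 expressed relative to the wild-type receptor value.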

**Q.** Which IC50 [1] does the source give for `CNC(=O)N1N=C(c2ccc(N)cc2)c2cc3c(cc2CC1C)OCO3` (stereo not shown) [GYKI, GYKI 53655] here?
**A.** Its IC50 is 14.5 ± 1.6 µM.

**Q.** And the “voltage dependence of current inhibition” value [1]?
**A.** Its value is “voltage independent”.

**Q.** What about the “Hill coefficient (nHill)” value [1] of the same compound?
**A.** Its value is 1.29 ± 0.08.

**Q.** What about the “voltage dependence of current inhibition” value [2] of the same compound?
**A.** The value was “voltage independent”.

**Q.** What about the “Hill coefficient (nHill)” value [2] of the same compound?
**A.** The value was 1.29 ± 0.08.

**Q.** What about the IC50 [3] of the same compound?
**A.** The IC50 was 3.8 ± 0.58 µM.

**Q.** What about the nHill ([3]; D519A mutant, 3 mM Glu, −60 mV, 30 μM CTZ) of the same compound?
**A.** The nHill was 1.58 ± 0.12.

**Q.** What about the IC50 [4] of the same compound?
**A.** The IC50 was 153 ± 8 µM.

**Q.** What about the nHill ([4]; F623A mutant, 3 mM Glu, −60 mV, 30 μM CTZ) of the same compound?
**A.** The nHill was 1.18 ± 0.07.

**Q.** What about the “change in IC50 value compared to wild-type” value [5] of the same compound?
**A.** Its value is “two orders of magnitude increase”.

**Q.** And the “effect of substitution on inhibition” value [6]?
**A.** The value was “Reduced affinity”.

**Q.** Which IC50 [1] does the source give for `N#Cc1ccccc1-c1cc(-c2ccccn2)cn(-c2ccccc2)c1=O` [PMP, perampanel] here?
**A.** The IC50 was 0.89 ± 0.07 µM.

**Q.** And the “voltage dependence of current inhibition” value [1]?
**A.** Its value is “voltage independent”.

**Q.** What about the “Hill coefficient (nHill)” value [1] of the same compound?
**A.** Its value is 1.08 ± 0.05.

**Q.** And the “voltage dependence of current inhibition” value [2]?
**A.** Its value is “voltage independent”.

**Q.** What about the “Hill coefficient (nHill)” value [2] of the same compound?
**A.** The value was 1.08 ± 0.04.

**Q.** What about the “effect of substitution on inhibition” value ([3]; D519 alanine substitution versus wild-type) of the same compound?
**A.** The value was “no appreciable effect”.

**Q.** What about the “change in IC50 value compared to wild-type” value ([4]; F623A mutant) of the same compound?
**A.** Its value is “two orders of magnitude increase”.

**Q.** What about the “effect of substitution on inhibition” value [6] of the same compound?
**A.** Its value is “no appreciable effect”.
